CHOP UPR activ = apoptotic UPR (CHOP) activation. CHO-CHOP luciferase reporter, luminescence; percent of tunicamycin response over DMSO baseline. activation, % at 10 µM. hit rate 0.34% among 330,000;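 active = at 10 µM dose, activation of 40% or more, normalized to positive control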;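 note: 100% = tunicamycin at 10 µg/mL and 0% = DMSO alone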
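Dosing – one dose, 10 µM in 0.5% DMSO · System – CHO-CHOP cells, stable luciferase reporter of PERK-eIF2a-CHOP signalling · Input – 500 cells/well · Control set – tunicamycin 10 µg/mL final as positive, DMSO-only wells as negative · Timing – 6 h compound treatment, 37 °C · Measure – % activation vs tunicamycin · Technique – luminescence read with Steady-Glo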
CHOP inhibitor = blocks CHOP induction under ER stress | CHO-K1 CHOP-promoter luciferase, tunicamycin-induced, 15-18 h | inhibition, % at 10 µM | hit rate 3.8% among 220,000;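 active = compounds that reduced the stress-induced luciferase reporter signal by more than about 70% of percent inhibition, limit read from the data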;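 note: 0% = tunicamycin plus vehicle and 100% = wells without tunicamycin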
XBP1 UPR activ = adaptive UPR (XBP1) activation; CHO-XBP1 luciferase reporter, IRE1-XBP1 UPR activation, luminescence; percent of tunicamycin response, DMSO as zero; hit rate 0.33% among 330,000; activation, % at 20 µM; AID 463104;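 active = versus positive control, 20 µM dose yields 30% or more activation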;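 note: 100% = tunicamycin at 10 µg/mL and 0% = DMSO only wells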
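Material: IRE1-XBP1 luciferase reporter CHO line / Quantity: one thousand reporter cells per well / Buffer or medium: F12 with 10% serum / Compound: 20 µM single concentration, DMSO 1% / Times: 6 h treatment, 37 °C / Detection: Steady-Glo luciferase glow luminescence, 10 min after reagent addition / Benchmarks: tunicamycin high, DMSO low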
697 NFkB inh = inhibitors of the PMA/ionomycin-induced NF-kB reporter in 697 B cells. 697 B-cell NF-kB luciferase reporter, 16 h. inhibition, % at 4 µM. hit rate 0.33% among 330,000; in the data active = inhibition above about 35%
Jurkat NFkB inh = inhibitors of the PMA/ionomycin-induced NF-kB reporter in Jurkat cells; PMA/ionomycin-induced NF-kB luciferase reporter, luminescence; inhibition, % at 4 µM; hit rate 0.53% among 330,000; in the data active = inhibition above about 50%
CHOP confirm = confirmation of CHOP induction inhibitors; shares compounds with CHOP inhibitor; inhibition, % at 10 µM; hit rate 45% among 2,100; CHO-CHOP promoter luciferase reporter, tunicamycin-induced, luminescence;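 active = mean of three repeat readings of reporter signal inhibition above a set limit, cut at about 70% in these data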;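 note: 0% = tunicamycin plus vehicle and 100% = wells lacking tunicamycin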
* marks the source's active call; other numbers are inactive results. This is one part of a sample in which hits are shown more often than they occur.

Results for CC(Sc1nnnn1C)C(=O)Nc1ncc(Cl)cc1Cl (centres undefined) ?
CHOP UPR activ: -1.9; XBP1 UPR activ: -2.1; 697 NFkB inh: 11.7; Jurkat NFkB inh: 7.6

Results for CCN(CC)CC(=O)Nc1scc2c1c(=O)oc1ccccc12 ?
CHOP UPR activ: 7.4; CHOP inhibitor: -10.0; XBP1 UPR activ: 3.2; 697 NFkB inh: -51.9; Jurkat NFkB inh: -65.6

Results for CCc1ccc(S(=O)(=O)/N=C2\C=C(Nc3ccc(C(=O)O)cc3)C(=O)c3ccccc32)cc1 ?
CHOP UPR activ: 9.8; XBP1 UPR activ: -8.5; 697 NFkB inh: -14.4; Jurkat NFkB inh: -28.0

What do the screens show for `CCN(c1ccccc1)S(=O)(=O)c1cc(C(=O)Nc2cccc(Cl)c2)ccc1F`?
CHOP UPR activ: 0.2; CHOP inhibitor: 12.5; XBP1 UPR activ: -0.5; 697 NFkB inh: -25.4; Jurkat NFkB inh: -10.6

What do the screens show for `O=C(C[C@@H]1C/C=C\C[C@H](NC(=O)OCC2c3ccccc3-c3ccccc32)C(=O)O[C@H](c2ccccc2)CNC1=O)NCCO`?
CHOP UPR activ: 0.6; XBP1 UPR activ: -2.1; 697 NFkB inh: -11.1; Jurkat NFkB inh: 1.3

What do the screens show for `O=c1c2ccccc2oc2ccc(NCCCN3CCOCC3)cc12`?
CHOP UPR activ: 5.6; XBP1 UPR activ: 3.1; 697 NFkB inh: -101.9; Jurkat NFkB inh: -113.7

Results for C=CCc1c(C)nc2c(OC)cccc2c1Cl ?
CHOP UPR activ: 1.4; CHOP inhibitor: 0.7; XBP1 UPR activ: 4.5; 697 NFkB inh: 5.6; Jurkat NFkB inh: -17.4

How did Cc1cc2c(cc1C)CSC(c1ccccc1O)SC2 do in these assays?
CHOP UPR activ: 1.7; CHOP inhibitor: 108.3*; XBP1 UPR activ: 6.7; 697 NFkB inh: 7.4; Jurkat NFkB inh: 0.0; CHOP confirm: 110.7*

Results for Cc1ccc(-c2nnc(SCC(=O)Nc3ccc(S(=O)(=O)N4CCCCCC4)cc3)o2)cc1 ?
CHOP UPR activ: 0.0; CHOP inhibitor: 100.7*; XBP1 UPR activ: 0.4; 697 NFkB inh: 11.8; Jurkat NFkB inh: 0.1; CHOP confirm: 35.9

Results for Cc1cc2c(cc1C)CSC(c1c(O)ccc3ccccc13)SC2 ?
CHOP UPR activ: -1.3; CHOP inhibitor: 111.8*; XBP1 UPR activ: 13.1; 697 NFkB inh: -6.6; Jurkat NFkB inh: 11.5; CHOP confirm: 115.9*

What do the screens show for `Cc1cc(C)n(CCC(=O)N/N=C/c2c(O)ccc3ccccc23)n1`?
CHOP UPR activ: -0.7; CHOP inhibitor: 87.6*; XBP1 UPR activ: -1.1; 697 NFkB inh: -0.3; Jurkat NFkB inh: 27.5

How did CCCc1ccc(C(=O)NNC(=O)c2ccc(Br)cc2)cc1 do in these assays?
CHOP UPR activ: -0.1; CHOP inhibitor: 98.8*; XBP1 UPR activ: -2.4; 697 NFkB inh: 5.6; Jurkat NFkB inh: -1.5; CHOP confirm: 41.9

Results for O=C(Nc1nnc(-c2ccc(Cl)cc2)o1)c1nc2ccccc2s1 ?
CHOP UPR activ: -0.3; CHOP inhibitor: 103.5*; XBP1 UPR activ: 0.3; 697 NFkB inh: 5.7; Jurkat NFkB inh: -10.2; CHOP confirm: -6.9

Results for CC(=O)Nc1ccc(NC2=Nc3ccccc3N3C2=Nc2c(c(C)nn2-c2ccccc2)C3c2ccccc2)cc1 (centres undefined) ?
CHOP UPR activ: -3.3; CHOP inhibitor: 106.0*; XBP1 UPR activ: -4.3; 697 NFkB inh: -2.3; Jurkat NFkB inh: 37.6; CHOP confirm: 119.2*

Results for CSc1nc2c(cnn2-c2ccc(C)c(C)c2)c(=O)[nH]1 ?
CHOP UPR activ: -0.1; CHOP inhibitor: 100.0*; XBP1 UPR activ: 4.8; 697 NFkB inh: -4.8; Jurkat NFkB inh: -3.0; CHOP confirm: 110.6*

What do the screens show for `O=C1CC(Sc2nnnn2-c2ccccc2)C(=O)N1c1cccc(Cl)c1` (centres undefined)?
CHOP UPR activ: 2.3; CHOP inhibitor: 110.2*; XBP1 UPR activ: -7.1; 697 NFkB inh: -2.2; Jurkat NFkB inh: 3.2; CHOP confirm: 111.4*

Results for COC(=O)c1ccc([C@H](NC(=O)c2ccco2)[C@]2(C)C[C@H]2C2CCCCC2)cc1 ?
CHOP UPR activ: -2.9; XBP1 UPR activ: 0.1; 697 NFkB inh: 23.8; Jurkat NFkB inh: -11.3

Results for Cc1cccc(NC2CCCCC2NS(=O)(=O)c2ccccc2)c1 (centres undefined) ?
CHOP UPR activ: -2.8; XBP1 UPR activ: 0.1; 697 NFkB inh: -2.3; Jurkat NFkB inh: 11.3

How did CN(CC(=O)Nc1ccc(F)cc1)C(=O)COC(=O)c1cc(S(=O)(=O)N(C)C)ccc1N1CCCC1 do in these assays?
CHOP UPR activ: 0.3; XBP1 UPR activ: -3.0; 697 NFkB inh: -6.8; Jurkat NFkB inh: -10.4

How did Cc1cccc(OCC(=O)N/N=C\c2cn(C)c3ccccc23)c1 do in these assays?
CHOP UPR activ: 0.7; CHOP inhibitor: 54.8; XBP1 UPR activ: -0.4; 697 NFkB inh: -0.1; Jurkat NFkB inh: -11.6

Results for COC(=O)C1C(=O)c2c([nH]c(C(=O)OCCOC(C)C)c2C)CC1C (centres undefined) ?
CHOP UPR activ: 1.7; CHOP inhibitor: -11.0; XBP1 UPR activ: 1.7; 697 NFkB inh: -27.0; Jurkat NFkB inh: -19.9

What do the screens show for `Cc1cccc2cc3c(N)c(C#N)sc3nc12`?
CHOP UPR activ: -0.2; CHOP inhibitor: 99.3*; XBP1 UPR activ: 1.2; 697 NFkB inh: -2.0; Jurkat NFkB inh: -14.2; CHOP confirm: 69.5*

Results for CN(C)/C=C/C(=C\C(=O)C(F)(F)F)Nc1ccc(C(F)(F)F)cc1 ?
CHOP UPR activ: -0.2; CHOP inhibitor: 20.9; XBP1 UPR activ: -3.3; 697 NFkB inh: -3.0; Jurkat NFkB inh: -24.3

What do the screens show for `CC1CCc2nc(NC(=O)CSc3nc4ccccc4o3)sc2C1` (centres undefined)?
CHOP UPR activ: -1.6; CHOP inhibitor: 96.7*; XBP1 UPR activ: -8.5; 697 NFkB inh: -110.2; Jurkat NFkB inh: -36.5; CHOP confirm: 22.6

How did Clc1ccc(-n2ncc3c(NCc4ccc5c(c4)OCO5)ncnc32)cc1 do in these assays?
CHOP UPR activ: -0.8; CHOP inhibitor: 103.9*; XBP1 UPR activ: -3.5; 697 NFkB inh: -11.5; Jurkat NFkB inh: -15.3; CHOP confirm: 39.4

How did CC(=O)NCc1ccc(C(=O)CSc2nnc(C3CC3)n2C2CC2)cc1 do in these assays?
CHOP UPR activ: 0.6; XBP1 UPR activ: -1.9; 697 NFkB inh: 18.4; Jurkat NFkB inh: 22.1

How did CC(=O)N(C)c1ccc(NC(=O)C(Sc2ccccc2)c2ccccc2)cc1 (centres undefined) do in these assays?
CHOP UPR activ: 0.6; CHOP inhibitor: -11.5; XBP1 UPR activ: -1.7; 697 NFkB inh: 9.2; Jurkat NFkB inh: -15.9

What do the screens show for `COc1ccc(OC)c(N(CC(=O)N2CCOCC2)S(C)(=O)=O)c1`?
CHOP UPR activ: 5.3; XBP1 UPR activ: -6.3; 697 NFkB inh: 0.1; Jurkat NFkB inh: -2.4

Results for Cc1ccc2nc(NC(=O)c3ccc4ncsc4c3)sc2c1 ?
CHOP UPR activ: 3.0; CHOP inhibitor: 102.7*; XBP1 UPR activ: 0.1; 697 NFkB inh: -163.5; Jurkat NFkB inh: -112.6; CHOP confirm: -13.2

Bioassay records deposited in PubChem by several laboratories.
